Activity calls are given as the source filed them. The rule behind the calls is not given here.
How the values were obtained:
HepG2 [1] = assay: Induction of apoptosis in human HepG2 cells assessed as late apoptotic cells at 10 uM after 24 hrs by annexin V/[…] staining-based fluorescent microscopic method (reference value: 1.91%); format: functional
HepG2 [2] = assay: Induction of apoptosis in human HepG2 cells assessed as upregulation of caspase-9 levels at 8 to 12 uM after 24 hrs by Western blot method; format: functional, cell-based
In short: (§1)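 Treated HepG2 cells were lysed on ice in 1% SDS/Tris-HCl pH 7.5 buffer with EDTA, NaCl, PMSF, leupeptin and trypsin inhibitor, then cleared at 12,000 × g for 5 min. Protein was quantified by BCA, and 40–50 µg was run on 12% SDS-PAGE and blotted to PVDF. Membranes were blocked with 5% milk, incubated with primary antibody overnight at 4 °C and HRP secondary for 1 h. Detection by chemiluminescence with densitometry.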

HepG2 [3] = assay: Induction of apoptosis in human HepG2 cells assessed as necrotic cells at 8 uM after 24 hrs by annexin V/[…] staining-based fluorescent microscopic method (reference value: 0.28%); format: functional
HepG2 [4] = assay: Induction of apoptosis in human HepG2 cells assessed as viable cells at 10 uM after 24 hrs by annexin V/[…] staining-based fluorescent microscopic method (reference value: 91.31%); format: functional; conditions: HepG2, 24 h, read-out: Activity
HepG2 [5] = assay: Induction of apoptosis in human HepG2 cells assessed as viable cells at 12 uM after 24 hrs by annexin V/[…] staining-based fluorescent microscopic method (reference value: 91.31%); format: functional; conditions: HepG2, 24 h, read-out: Activity
HepG2 [6] = assay: Induction of apoptosis in human HepG2 cells assessed as early apoptotic cells at 10 uM after 24 hrs by annexin V/[…] staining-based fluorescent microscopic method (reference value: 6.50%); format: functional
HepG2 [7] = assay: Cell cycle arrest in human HepG2 cells assessed as accumulation at G2 phase at 10 uM after 48 hrs by propidium iodide staining-based flow cytometric method (reference value: 19.04%); format: functional
HepG2 [8] = assay: Induction of apoptosis in human HepG2 cells assessed as upregulation of Bax levels at 8 to 12 uM after 24 hrs by Western blot method; format: functional, cell-based; in short: as §1
HepG2 [9] = assay: Induction of apoptosis in human HepG2 cells assessed as early apoptotic cells at 12 uM after 24 hrs by annexin V/[…] staining-based fluorescent microscopic method (reference value: 6.50%); format: functional
NCI-H460 = assay: Cytotoxicity against human NCI-H460 cells after 48 hrs by MTT assay; format: functional, cell-based; conditions: NCI-H460, 48 h
In short: (§2)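 HepG2, SK-OV-3, NCI-H460 and HL 7702 lines grown as monolayers in DMEM with 10% FBS plus penicillin/streptomycin at 37 °C, 5% CO2. Exponentially growing cells were seeded and exposed to the indicated concentrations for 48 h. MTT was then added for 4 h at 37 °C, formazan was dissolved in DMSO, and OD was read at 490 nm. Each concentration was run in triplicate wells, with three independent runs per line.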

HepG2 [10] = assay: Induction of apoptosis in human HepG2 cells assessed as late apoptotic cells at 12 uM after 24 hrs by annexin V/[…] staining-based fluorescent microscopic method (reference value: 1.91%); format: functional
HepG2 [11] = assay: Cell cycle arrest in human HepG2 cells assessed as accumulation at G2/M phase after 48 hrs by propidium iodide staining-based flow cytometric method; format: functional
HepG2 [12] = assay: Induction of apoptosis in human HepG2 cells assessed as downregulation of Bcl-2 levels at 8 to 12 uM after 24 hrs by Western blot method; format: functional, cell-based; in short: as §1
HepG2 [13] = assay: Induction of apoptosis in human HepG2 cells assessed as increase in intracellular calcium release at 10 uM after 24 hrs by Fluo-3 AM dye-based fluorescence microscopic method
HepG2 [14] = assay: Downregulation of cyclin B1 expression in human HepG2 cells after 48 hrs by Western blot method; format: functional, cell-based
HepG2 [15] = assay: Cell cycle arrest in human HepG2 cells assessed as accumulation at S phase at 12 uM after 48 hrs by propidium iodide staining-based flow cytometric method (reference value: 30.49%); format: functional
HepG2 [16] = assay: Downregulation of CDK1 expression in human HepG2 cells after 48 hrs by Western blot method; format: functional, cell-based
HepG2 [17] = assay: Cell cycle arrest in human HepG2 cells assessed as accumulation at G2 phase at 8 uM after 48 hrs by propidium iodide staining-based flow cytometric method (reference value: 19.04%); format: functional
HepG2 [18] = assay: Cytotoxicity against human HepG2 cells after 48 hrs by MTT assay; format: functional, cell-based; conditions: HepG2, 48 h; in short: as §2
HepG2 [19] = assay: Induction of apoptosis in human HepG2 cells assessed as increase in release of mitochondrial cytochrome c into cytosol at 8 to 12 uM after 24 hrs by Western blot method; format: functional, cell-based; in short: as §1
HepG2 [20] = assay: Cell cycle arrest in human HepG2 cells assessed as accumulation at G1 phase at 10 uM after 48 hrs by propidium iodide staining-based flow cytometric method (reference value: 50.47%); format: functional
HepG2 [21] = assay: Induction of apoptosis in human HepG2 cells assessed as cell budding at 10 uM after 24 hrs by acridine orange/ethidium bromide staining-based fluorescent microscopic method; format: functional
In short: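 Cells were plated at 5×10^4 cells/mL on sterile cover slips. Medium was replaced with fresh medium containing 10% FBS plus compound. After treatment, cover slips were inverted onto slides with acridine orange/ethidium bromide stain and viewed by fluorescence microscopy.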

HepG2 [22] = assay: Induction of apoptosis in human HepG2 cells assessed as late apoptotic cells at 8 uM after 24 hrs by annexin V/[…] staining-based fluorescent microscopic method (reference value: 1.91%); format: functional
HepG2 [23] = assay: Induction of apoptosis in human HepG2 cells assessed as necrotic cells at 10 uM after 24 hrs by annexin V/[…] staining-based fluorescent microscopic method (reference value: 0.28%); format: functional
L02 = assay: Cytotoxicity against human HL-7702 cells after 48 hrs by MTT assay; format: cell-based; conditions: L02, 48 h; in short: as §2
HepG2 [24] = assay: Induction of apoptosis in human HepG2 cells assessed as early apoptotic cells at 8 uM after 24 hrs by annexin V/[…] staining-based fluorescent microscopic method (reference value: 6.50%); format: functional
HepG2 [25] = assay: Induction of apoptosis in human HepG2 cells assessed as necrotic cells at 12 uM after 24 hrs by annexin V/[…] staining-based fluorescent microscopic method (reference value: 0.28%); format: functional
HepG2 [26] = assay: Cell cycle arrest in human HepG2 cells assessed as accumulation at G1 phase at 12 uM after 48 hrs by propidium iodide staining-based flow cytometric method (reference value: 50.47%); format: functional
HepG2 [27] = assay: Upregulation of p21 expression in human HepG2 cells after 48 hrs by Western blot method; format: functional, cell-based
HepG2 [28] = assay: Upregulation of p27 expression in human HepG2 cells after 48 hrs by Western blot method; format: functional, cell-based
HepG2 [29] = assay: Cell cycle arrest in human HepG2 cells assessed as accumulation at S phase at 8 uM after 48 hrs by propidium iodide staining-based flow cytometric method (reference value: 30.49%); format: functional
SK-OV-3 = assay: Cytotoxicity against human SKOV3 cells after 48 hrs by MTT assay; format: functional, cell-based; conditions: SK-OV-3, 48 h; in short: as §2
HepG2 [30] = assay: Cell cycle arrest in human HepG2 cells assessed as accumulation at G2 phase at 12 uM after 48 hrs by propidium iodide staining-based flow cytometric method (reference value: 19.04%); format: functional

## CCOP(=O)(Cc1ccc(/N=C/c2cc3cc(C)ccc3[nH]c2=O)cc1)OCC
HepG2 [1]
  Activity: 9.24%
HepG2 [2]
  Activity: Active
HepG2 [3]
  Activity: 2.9%
HepG2 [4]
  viability at 10 µM: 56.3%
HepG2 [5]
  viability at 12 µM: 44.5%
HepG2 [6]
  Activity: 34.38%
HepG2 [7]
  Activity: 36.92%
HepG2 [8]
  Activity: Active
HepG2 [9]
  Activity: 43.07%
NCI-H460
  IC50: 39 µM
HepG2 [10]
  Activity: 11.83%
HepG2 [11]
  Activity: Dose-dependent effect
HepG2 [12]
  Activity: Active
HepG2 [13]
  Activity: Active
HepG2 [14]
  Activity: Dose-dependent effect
HepG2 [15]
  Activity: 27.49%
HepG2 [16]
  Activity: Dose-dependent effect
HepG2 [17]
  Activity: 34.68%
HepG2 [18]
  IC50: 9.99 µM
HepG2 [19]
  Activity: Active
HepG2 [20]
  Activity: 33.91%
HepG2 [21]
  Activity: Active
HepG2 [22]
  Activity: 15.49%
HepG2 [23]
  Activity: 0.12%
L02
  IC50: > 100 µM
HepG2 [24]
  Activity: 19.08%
HepG2 [25]
  Activity: 0.57%
HepG2 [26]
  Activity: 25.75%
HepG2 [27]
  Activity: Dose-dependent effect
HepG2 [28]
  Activity: Dose-dependent effect
HepG2 [29]
  Activity: 30.01%
SK-OV-3
  IC50: 34.8 µM
HepG2 [30]
  Activity: 46.77%
